Most compounds without a hit are left out; they make up all but 2.6% or so of the library.
mABHD4 FP – inhibits mouse alpha/beta hydrolase domain 4; 370,000 tested, 0.54% active; purified mABHD4, FP-Rh probe fluorescence polarization; AID 720543; inhibition, % at 8.92 µM;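 active = inhibition exceeding the mean over every tested compound plus 3 SD, cut at about 30% in these data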;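 also: 0% = plate median of compound wells and 100% = S159A mutant with DMSO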
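Test system: mABHD4 protein; Read-out basis: % inhibition; Incubation: 45 min + 60 min at 25 °C; Repeats: single replicate; Technique: fluorescence polarization with parallel and perpendicular emission, 525/598 nm; Compound: 8.92 µM, single dose; Benchmarks: full inhibition S159A mutant plus DMSO, zero as sample-well median.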
PRMT1 inh – inhibitors of human PRMT1 | Q99873 | recombinant PRMT1, activity-based probe fluorescence polarization | inhibition, % at 2.79 µM | 370,000 tested, 1.3% active | AID 652257;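 active = inhibition above about 21% made by adding two undisclosed values, limit read from the data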
Target sequence (Q99873 whole entry, looked up): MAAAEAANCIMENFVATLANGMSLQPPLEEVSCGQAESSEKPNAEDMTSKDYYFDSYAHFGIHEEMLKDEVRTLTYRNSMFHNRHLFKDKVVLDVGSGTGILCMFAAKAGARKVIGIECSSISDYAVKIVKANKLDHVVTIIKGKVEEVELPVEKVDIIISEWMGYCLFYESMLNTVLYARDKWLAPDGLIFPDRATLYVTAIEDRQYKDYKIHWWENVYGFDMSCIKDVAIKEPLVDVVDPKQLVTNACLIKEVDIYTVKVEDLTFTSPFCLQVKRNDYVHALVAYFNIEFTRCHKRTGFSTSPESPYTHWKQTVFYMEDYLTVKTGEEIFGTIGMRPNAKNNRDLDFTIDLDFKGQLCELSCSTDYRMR
TCR CD3 inh – inhibitors of human TCR-CD3 interaction | TAMRA-labeled TCR probe fluorescence, biochemical | inhibition, % at 9.4 µM | 360,000 tested, 0.37% active | AID 651800; in the data active = inhibition above about 19%;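 also: recombinant mutant TCR 2C K166C tagged with TAMRA read by polarization; 0% = receptor in buffer alone and 100% = receptor with positive control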
SIAE primary – human SIAE inhibition, primary screen; inhibition, % at 9.66 µM; AID 1053197; SIAE FP-Rh probe binding, fluorescence polarization; 370,000 tested, 0.69% active; Q9HAT2;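 active = inhibition above a cutoff: mean of compounds within the control limits plus 3 SD of those, cut at about 17% in these data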;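 also: 0% = plate median of compound wells and 100% = probe without SIAE protein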
HTRA1 inhibitor – blocks human HTRA1 serine peptidase; Q92743; recombinant HTRA1, FP-rhodamine activity-based probe, fluorescence polarization; inhibition, % at 5.96 µM; 340,000 tested, 0.5% active; in the data active = inhibition above about 36%;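 also: 0% = enzyme with DMSO and 100% = wells lacking enzyme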
PRMT1 confirm – confirmation of human PRMT1 inhibitors; shares compounds with PRMT1 inh; inhibition, % at 2.79 µM; recombinant His-PRMT1, activity-based probe fluorescence polarization; 3,300 tested, 42% active; AID 687036;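 active = mean inhibition across replicates above the hit cutoff derived for the earlier primary screen, cut at about 22% in these data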
Starred values were filed as active, the others as inactive; x = not tested or not shown.

SMILES	mABHD4 FP	PRMT1 inh	TCR CD3 inh	SIAE primary	HTRA1 inhibitor	PRMT1 confirm
C(=N\C(/N=C/c1ccco1)c1ccco1)/c1ccco1	14	12	2	5	12	x
CN(C)S(=O)(=O)c1cccc(C(=O)C2=C3SC=C(c4ccccc4)N3CC2)c1	-2	26*	-4	-9	-10	28*
COc1cccc(C2CC(=O)N3CN(c4cccc(Cl)c4C)CSC3=C2C#N)c1OC (stereo unspecified)	15	29*	-6	7	-16	54*
CCOC(=O)CCC(=O)Nc1ccc(S(=O)(=O)Nc2cc(OC)nc(OC)n2)cc1	6	-3	-3	10	-1	x
O=[N+]([O-])c1ccc(NC2CCN(Cc3ccccc3)CC2)c([N+](=O)[O-])c1	4	-5	7	1	4	x
CC(OC(=O)CCN=C1NS(=O)(=O)c2ccccc21)C(=O)Nc1ccc(S(N)(=O)=O)cc1 (stereo unspecified)	6	-1	2	-1	-2	x
COc1ccc(CCN2C(=O)C=CC2=O)cc1OC	6	89*	-4	5	2	84*
C[C@H](O)[C@@H]1CN2CCc3c([nH]c4ccccc34)[C@@H]2C[C@@H]1N(C)C(=S)NCCc1ccccc1	2	49*	-4	2	x	11
CCCOc1ccc(-c2c(=O)n(O)c3ccccc3[n+]2[O-])cc1	7	32*	1	11	-1	5
CCCOc1ccc(N2C(=O)CC(NCCNc3ccc([N+](=O)[O-])cn3)C2=O)cc1 (stereo unspecified)	3	32*	-3	6	-6	4
Clc1cccc(Cc2c(-c3ccco3)nc3ccc(Cl)cn23)c1	7	47*	-2	6	x	17
COc1ccc(Nc2nnc(SCC(=O)NC3CCCC3)s2)cc1	1	-1	9	10	0	x
CCCNC(=O)Cn1sc2nc(C)cc(C)c2c1=O	8	93*	-6	1	3	94*
CCC(c1nnnn1Cc1ccco1)N(Cc1ccccc1OC)Cc1cc2cc(C)ccc2[nH]c1=O (stereo unspecified)	0	15	-2	13	-41	x
O=C1CC(N2CCN(c3ccc(Cl)cc3)CC2)C(=O)N1c1ccc(F)cc1 (stereo unspecified)	-1	3	-4	3	-3	x
Cc1nnc(N=c2ssnc2Cl)o1	1	49*	4	10	-3	70*
NC(=O)C1CCN(C2CC(=O)N(c3ccc(F)c(Cl)c3)C2=O)CC1 (stereo unspecified)	6	30*	3	-4	3	9
CN1Cc2sc(NC(=S)NC(=O)c3ccccc3)c(C#N)c2CC1(C)C	14	71*	-1	9	x	9
COc1cc(/C=N/n2c(-c3cc(-c4ccccc4)n[nH]3)n[nH]c2=S)ccc1OCc1ccccc1	-22	26*	x	-4	x	-1
N#Cc1cc2c(nc1SCc1ccncc1)CCC2	5	38*	0	1	1	13
C[C@@]12CCC3[C@@](CCC4[C@@]3(C)CCC[C@@]4(C)C(=O)N3CCOCC3)(CC1=O)C2 (stereo partly specified)	0	3	0	-2	-2	x
CCOC(=O)CNC(=O)N(C)[C@H]1C[C@H]2c3[nH]c4c(-c5ccccc5)cccc4c3CCN2C(=O)[C@H]1[C@H](C)O	6	2	-1	1	x	x
COc1ccc(S(=O)(=O)NC(=O)C2(C)CCN2C(=O)CC2CC2)cc1 (stereo unspecified)	-2	4	-4	7	x	x
CC1=CC(C)(C)N2C(=O)C(=O)c3cc(OC(=O)c4ccco4)cc1c32	14	2	-2	6	x	x
COC(=O)[C@@]1(C)[C@H]2C(=O)N(Cc3ccccc3)C(=O)[C@H]2[C@H]2CN=C(SC)N21	4	4	-5	7	9	x
SMILES	mABHD4 FP	PRMT1 inh	TCR CD3 inh	SIAE primary	HTRA1 inhibitor	PRMT1 confirm
OCCN(CCO)c1nc(N2CCCCC2)c2nc(N(CCO)CCO)nc(N3CCCCC3)c2n1	-4	57*	-1	1	5	75*
COc1cccc(CNC(=O)C2CCN(S(=O)(=O)c3cccc4nonc34)CC2)c1	-1	-1	-4	7	8	x
Cc1ccc(C2C(C(=O)c3ccco3)=C(O)C(=O)N2c2nnc(C)s2)cc1 (stereo unspecified)	5	30*	-4	1	5	5
Cc1ccc(-c2ccccc2NC(=O)C2C3C=CC(C3)C2C(=O)O)o1 (stereo unspecified)	13	6	1	0	-3	x
O=C(O)c1ccc(CN2C(=O)CSC2=S)cc1	-348	29*	-41	-32	-43	5
CCOC(=O)c1ccoc1CSCc1ccc(C(=O)OC)o1	2	39*	-2	3	3	45*
O=C(COC(=O)/C=C/c1cccc(F)c1)NC(=O)NC1CCCC1	0	0	3	-3	22	x
O=C(COC(=O)c1ccc[nH]c1=O)NC1CCCCCC1	2	1	-2	-4	-5	x
COc1ccc(OCc2n[nH]c(=S)n2-c2ccc(C)cc2)cc1	8	8	-1	3	-1	x
O=C(Nc1ccc(F)c(F)c1)c1ccc(-n2cncn2)c([N+](=O)[O-])c1	-1	-2	11	4	-15	x
Cc1ccc(CNC(=O)c2ccc(NC(=O)CCS(=O)(=O)c3cccs3)cc2)cc1	1	35*	3	0	-15	2
